In the library only some 2.2% were active in any assay of this set; here they are far more common.
Wee1 degr inh: Wee1 degradation inhibitors, primary screen, cell-based, HeLa, Wee1K328M-luciferase, luminescence | HeLa Luc-Wee1K328M stability; 100% = proteasome inhibitor MG132 effect | reporter increase, % at 5 µM | 220,000 compounds, 1.2% hits;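 active means activation above the mean of all tested compounds plus 3 SD, set per screening run, cut at about 8.8% in these data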;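 further: cells exposed to compound for 20 h before luminescence read; 0% = DMSO alone and 100% = MG132 at 30 µM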
PKD1 kinase inh: inhibitors of human PKD1 kinase, biochemical, fluorescence polarization | Serine/threonine-protein kinase D1 (Homo sapiens), Q15139 | PKD1 kinase fluorescence polarization assay | inhibition, % (concentration not given with the values) | 200,000 compounds, 0.056% hits; in the data active means inhibition above about 50%
p97 ATPase inh: inhibitors of human p97 ATPase, primary screen, biochemical; 220,000 compounds, 0.42% hits; recombinant p97 ATPase, Kinase-Glo ATP luminescence, 3 h; inhibition, % at 8 µM; in the data active means inhibition above about 15%;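 further: 0% = DMSO vehicle and 100% = wells lacking enzyme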
Target sequence (P55072 whole entry, looked up): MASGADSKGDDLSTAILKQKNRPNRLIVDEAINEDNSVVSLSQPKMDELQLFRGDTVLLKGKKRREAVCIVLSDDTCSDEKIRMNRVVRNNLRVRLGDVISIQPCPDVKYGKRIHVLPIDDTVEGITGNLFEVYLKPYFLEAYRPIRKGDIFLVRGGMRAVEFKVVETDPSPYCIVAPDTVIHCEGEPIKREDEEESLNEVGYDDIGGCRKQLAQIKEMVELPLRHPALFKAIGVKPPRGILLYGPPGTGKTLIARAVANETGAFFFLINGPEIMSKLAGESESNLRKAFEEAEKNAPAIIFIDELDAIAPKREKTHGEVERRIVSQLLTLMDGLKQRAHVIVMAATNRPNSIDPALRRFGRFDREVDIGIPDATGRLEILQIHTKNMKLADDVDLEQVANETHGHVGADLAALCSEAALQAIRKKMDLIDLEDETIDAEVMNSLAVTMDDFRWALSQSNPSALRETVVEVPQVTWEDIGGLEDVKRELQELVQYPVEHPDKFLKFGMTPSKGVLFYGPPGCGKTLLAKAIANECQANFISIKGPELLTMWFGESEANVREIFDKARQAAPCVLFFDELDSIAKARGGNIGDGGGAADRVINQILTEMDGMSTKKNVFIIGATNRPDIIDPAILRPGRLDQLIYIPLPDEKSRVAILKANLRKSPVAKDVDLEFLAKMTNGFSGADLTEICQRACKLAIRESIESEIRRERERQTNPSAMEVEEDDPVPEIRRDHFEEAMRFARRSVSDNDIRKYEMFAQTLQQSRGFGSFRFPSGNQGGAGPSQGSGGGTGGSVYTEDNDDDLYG
Arbovirus inh: antivirals against arbovirus infection, primary screen, cell-based, full library, 10K replicate subset | arbovirus infection cell-based antiviral screen | inhibition, % at 10 µM | 200,000 compounds, 0.37% hits; in the data active means inhibition above about 30%
RBBP9 inhibitor: human RBBP9 inhibitors, primary screen, biochemical, fluorescence polarization, FP-Rh probe, HTS; inhibition, % at 7.94 µM; AID 1515, 2009; Serine hydrolase RBBP9 (Homo sapiens), O75884; 220,000 compounds, 0.2% hits; recombinant RBBP9;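 active means inhibition above the campaign mean of all tested compounds plus 3 SD, cut at about 14% in these data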;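 further: plate controls were DMSO wells with RBBP9 for no effect and wells lacking RBBP9 protein for full effect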
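Test system: recombinant human RBBP9; Timing: 30 min then 45 min, 25 °C; Detection: fluorescence polarization; Control set: RBBP9 with DMSO as uninhibited control, no-protein wells as full inhibition; Compound dosing: one concentration, 7.94 µM nominal, 0.794% DMSO; Probe or stimulus: FP-Rh activity-based probe, 375 nM before mixing.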
Redox H2O2 prof: compounds producing H2O2 with reducing agent – biochemical, NIH compound library profiling, artefact control for MLSCN library redox annotation, primary screen; DTT-dependent redox cycling H2O2, phenol red/HRP absorbance; 100% = 100 µM peroxide control, 0% = buffer; activation, % at 10 µM; 200,000 compounds, 0.03% hits;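 active means activation of at least 50% relative to the plate's high and low controls in the primary single-dose screen; inactive means activation below 50%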;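 further: compound incubated with DTT at 0.8 mM final as the reducing agent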
* marks the source's active call; other numbers are inactive results; · = no result shown; ! = not active in a repeat.

SMILES | Wee1 degr inh | PKD1 kinase inh | p97 ATPase inh | Arbovirus inh | RBBP9 inhibitor | Redox H2O2 prof
Cc1cc(C)nc(Oc2ccc(Br)cc2Br)n1 | 9.1* | -6.5 | -1.0 | -4.8 | -11.5 | -0.7
CCOC(=O)Cc1nc2cc(Cl)ccc2o1 | 7.3 | -7.5 | 5.2 | -3.0 | 6.4 | -0.3
Cc1ccc(C(=O)Nc2ccccc2SCC2CSc3nc4ccccc4c(=O)n32)cc1 (stereo unspecified) | -1.2 | 1.1 | -7.8 | 41.8* | -7.4 | -4.4
COC(=O)c1sccc1NC(=O)CSc1ccccc1NS(=O)(=O)c1ccc(F)cc1 | -1.9 | 5.0 | -2.8 | 6.7 | -7.7 | 1.6
Fc1ccccc1CSc1nc2ncccc2[nH]1 | 10.0* | -3.0 | 3.7 | 0.0 | 3.6 | 2.3
O=c1oc2ccccc2cc1NCc1ccccc1O | 8.9* | -4.3 | 3.3 | 7.8 | -3.2 | -0.3
CC1Cc2ccccc2N1S(=O)(=O)c1cccc(C(=O)N2CC(=O)Nc3ccccc32)c1 (stereo unspecified) | -0.3 | · | -1.5 | · | -9.1 | ·
Clc1ccc(CN(Cc2ccc(Cl)cc2)c2nn[nH]n2)cc1 | 1.3 | -1.2 | -0.9 | 38.3* | -10.6 | -0.3
CCCc1c(OCCCCc2nn[nH]n2)ccc(C(C)=O)c1O | 7.5 | 2.6 | 1.9 | 34.8*! | -4.8 | -0.2
Cc1ccc(O)c(CNc2ccc(S(=O)(=O)Nc3nccs3)cc2)c1 | 3.0 | · | 4.3 | · | 3.5 | ·
Nc1c(C(=O)NC2CC2)sc2nc3c(c(-c4ccco4)c12)CC/C3=C/c1ccco1 | -2.1 | -2.2 | 28.4* | 6.5 | 0.8 | 4.2
COc1ccc(-c2nc(C#N)c(NCCN(C)C)o2)cc1 | 9.1* | -5.1 | -2.2 | 1.7 | -2.6 | -1.3
COc1ccc(/C=C/C(=O)Oc2cccc(/C=N/NC(=O)c3cccc(F)c3)c2)cc1 | 13.9* | -11.8 | 0.6 | 1.3 | -11.2 | -7.5
CC1(C)CC2(CCO1)OC(=O)CC2C(=O)Nc1ccccc1Cl (stereo unspecified) | -3.9 | -0.5 | 1.8 | 4.3 | 2.8 | -0.1
CC(=O)c1ccc(OCC(C)Oc2ccc(C#N)cc2)cc1 (stereo unspecified) | 0.4 | · | -0.4 | · | 10.0 | ·
CC(Oc1ccccc1)C(=O)N1CCCc2ccccc21 (stereo unspecified) | 0.0 | 7.0 | 3.5 | -5.9 | 0.1 | 3.2
c1ccc(N2CCN(Cc3cn4cccnc4n3)CC2)cc1 | -1.9 | -8.9 | -8.1 | 7.4 | -11.9 | -0.2
Cc1cccc2cc(CNC3CCCC3)c(Cl)nc12 | 7.5 | -6.6 | 5.6 | 2.1 | -12.2 | -0.5
O=C(c1ccco1)N1N=C2CCCCCC2C1(O)C(F)(F)F (stereo unspecified) | 10.6* | -7.0 | -0.3 | 7.7 | -6.6 | 0.1
CC(C)OC(=O)CCCCCN1C(=O)CSC1=S | 9.0* | 3.4 | 0.3 | 12.2 | -20.6 | 3.0
COc1ccc(OC)c(NC(=O)C2CCCN(S(=O)(=O)c3c(C)noc3C)C2)c1 (stereo unspecified) | -0.9 | 6.7 | 2.5 | 8.3 | -1.3 | 2.0
CCCC(=O)Nc1nc2ccc(NC(=O)c3ccc(Br)o3)cc2s1 | 9.5* | 3.1 | -4.6 | 2.7 | -9.7 | 0.0
COC(=O)COc1ccc(NS(=O)(=O)c2cccc([N+](=O)[O-])c2)cc1 | 5.9 | -0.3 | 0.3 | 0.8 | -6.0 | -0.7
Cc1cc(C)n(CC(=O)N/N=C/c2ccco2)n1 | 9.2* | -11.7 | -2.3 | -1.2 | -13.3 | 0.5
O=C(O)c1cccc(S(=O)(=O)Nc2ccc([N+](=O)[O-])cc2O)c1 | -1.1 | · | 6.2 | · | -11.5 | ·
SMILES | Wee1 degr inh | PKD1 kinase inh | p97 ATPase inh | Arbovirus inh | RBBP9 inhibitor | Redox H2O2 prof
COCCCNC(=O)c1ccccc1Oc1ccccc1 | 13.5* | -1.5 | 3.7 | -3.9 | -7.5 | -0.1
Cc1nc2cc(Cl)c(Cl)cc2n1CCCO | 10.1* | · | 5.1 | · | 9.3 | ·
Cc1ccc(S(=O)(=O)N2CCC(NC(=O)c3cccc(C)c3)CC2)cc1 | -2.1 | -2.3 | -0.1 | -1.4 | -2.8 | -1.1
O=C(COC(=O)c1ccccc1O)Nc1cc([N+](=O)[O-])ccc1Cl | -2.9 | · | 7.2 | · | -7.7 | ·
O=C(N/N=C/c1cccc2nccnc12)c1ccncc1 | 9.8* | · | -2.9 | · | -7.1 | ·
CCOC(=O)c1cnc(SCc2nc(N)nc(Nc3ccc(C)cc3)n2)nc1N | 1.2 | -3.9 | -2.3 | 44.4* | -4.1 | 0.0
CC1CCc2c(sc(NC(=O)CSc3nnc(-c4ccccc4)o3)c2C#N)C1 (stereo unspecified) | -1.1 | -12.0 | 3.0 | 19.6 | -8.0 | -0.2
CCOc1ccc(CN(CCO)CCO)cc1[N+](=O)[O-] | 9.0* | -17.0 | 2.6 | 8.7 | -0.7 | 0.9
O=C(NCCCCNC(=O)c1ccc(Br)s1)c1ccc(Br)s1 | 16.5* | -7.1 | 4.0 | 0.6 | -8.4 | 0.5
O=C(Oc1oc(-c2ccco2)nc1C=Nc1ccccc1)c1ccoc1 | 9.0* | -11.7 | 0.3 | -1.9 | -8.1 | -2.7
Cc1ccc(C)n1-c1ccc(C(=O)N/N=C/c2ccncc2)cc1 | -1.4 | -0.2 | 5.8 | -6.6 | 6.9 | 0.3
CCOc1ccc(/C=N/OCC(=O)NCc2ccco2)cc1 | 0.8 | 0.0 | -2.8 | 6.2 | 1.4 | 0.2
CCN1C(=O)c2cccc3c(NC(=O)c4ccc(S(=O)(=O)N5CCOCC5)cc4)ccc1c23 | 0.9 | -3.5 | 5.2 | -8.2 | 1.8 | -1.1
Cc1csc(SCCn2c(N3CCCC3)nc3c2c(=O)[nH]c(=O)n3C)n1 | 1.5 | -1.0 | 14.5* | 4.6 | -3.4 | 2.6
Fc1ccc(-c2nc(-c3cnccn3)no2)c(Cl)c1 | 9.4* | · | -8.4 | · | -11.5 | ·
Cc1cc(Cl)ccc1OCC(=O)NCC(=O)N/N=C/c1ccco1 | 5.7 | -4.9 | 3.9 | 1.4 | -7.1 | -0.1
CCCCN1C(=O)N(c2nnc(C(C)(C)C)s2)C(O)C1c1ccc(C)cc1 (stereo unspecified) | 5.9 | · | 2.0 | · | -7.7 | ·
Cc1nn(CCC#N)c(N)c1C1(O)C(=O)Nc2c(Cl)cc(Cl)cc21 (stereo unspecified) | -0.1 | · | -4.5 | · | -10.7 | ·
Cn1cc(Br)c(C(=O)Nc2sc3c(c2C#N)CCC3)n1 | 10.3* | · | -0.5 | · | -4.8 | ·
Cc1cc(O)c2c(c1)C(=O)c1cccc(O)c1C2=O | 3.0 | -5.0 | -3.7 | -9.0 | -8.3 | 3.5
